MT1-MMP act inh: blockers of MT1-MMP proenzyme processing, primary screen, HT1080 RFP-PRO-GFP cells, GFP/RFP fluorescence. GFP/RFP ratio change, % at 20 µM. GFP/RFP ratio fluorescence, overnight; percent of plate control window, DMSO zero. actives 0.061% (n = 360,000). Matrix metalloproteinase-14 (Homo sapiens), P50281;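 active = GFP/RFP ratio change of at least 30% with cell ATP level not reduced by more than half and red fluorescence within 50% of control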
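Material: RFP-PRO-GFP reporter HT1080 cells. Dosing: single-point 20 µM compound, 1% DMSO. Controls: DMSO and RFP-L50D-GFP cell wells. Timing: cells overnight before dosing, compound overnight, 37 °C, 5% CO2. Measure: GFP/RFP fluorescence ratio.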
DAGLB inhibitor: DAGLB lipase inhibitors, primary screen, biochemical, fluorescence, HTS. HEK293T DAGLB membrane lysate, EnzChek fluorogenic substrate. actives 0.059% (n = 340,000). inhibition, % at 5.17 µM. Diacylglycerol lipase-beta (Homo sapiens), Q8NCG7; in the data active = inhibition above about 34%
Target sequence (Q8NCG7 whole entry, looked up): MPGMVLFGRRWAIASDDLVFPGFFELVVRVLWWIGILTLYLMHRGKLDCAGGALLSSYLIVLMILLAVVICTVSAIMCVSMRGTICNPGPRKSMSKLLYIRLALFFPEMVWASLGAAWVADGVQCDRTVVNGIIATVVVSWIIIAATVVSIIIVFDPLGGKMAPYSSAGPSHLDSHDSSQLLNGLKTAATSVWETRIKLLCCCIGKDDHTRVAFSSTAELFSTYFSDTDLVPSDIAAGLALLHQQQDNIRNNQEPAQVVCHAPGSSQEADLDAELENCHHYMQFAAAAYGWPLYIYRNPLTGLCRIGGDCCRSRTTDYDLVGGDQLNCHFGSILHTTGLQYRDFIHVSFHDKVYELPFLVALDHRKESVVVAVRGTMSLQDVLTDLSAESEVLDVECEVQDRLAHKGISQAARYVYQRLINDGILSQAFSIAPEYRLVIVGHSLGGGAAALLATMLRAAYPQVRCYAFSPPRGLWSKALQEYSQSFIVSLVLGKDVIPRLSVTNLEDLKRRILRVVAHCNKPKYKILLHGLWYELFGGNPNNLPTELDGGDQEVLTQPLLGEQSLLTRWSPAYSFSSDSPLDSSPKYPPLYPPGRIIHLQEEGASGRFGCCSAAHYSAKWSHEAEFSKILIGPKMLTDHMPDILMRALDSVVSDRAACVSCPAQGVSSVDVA
rRNA inh HTS: reduced GFP signal of wild-type E. coli, primary screen, bacterial rRNA inhibitor project, GFP/RFP fluorescence, OD600, single point. GFP signal change (wild-type ribosome), % (test concentration not listed). AID 720706, 2013. actives 1.6% (n = 350,000). E. coli WT GFP vs humanized-ribosome RFP mutants, 24 h; hits give low values; DMSO median 0, no signal -100;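 active = significant combined selectivity score with lowered wild-type GFP, culture density cut under 30%, mutant RFP and density less affected; inactive = any of these conditions unmet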
SKN-1 block: suppressors of acrylamide-induced Pgst-4::GFP reporter in worms, primary screen, SKN-1 inhibitor project, whole organism, uHTS, GFP/RFP fluorescence ratio, strain VP596; inhibition, % at 21.8 µM; actives 0.49% (n = 360,000); AID 624304, 2012; C. elegans VP596 Pgst-4::GFP/RFP ratio, 24 h;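 active = interference check ratio from 0.5 to 1.5 plus GFP to RFP signal ratio inhibition reaching or exceeding a fixed threshold, cut at about 30% in these data, passing the limit was not always enough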
hiPSC survival: enhancers of single-cell hiPSC survival, primary screen, ATPlite luminescence. 100% = ROCK inhibitor wells, 0% = DMSO. survival enhancement, % at 20 µM. actives 0.044% (n = 360,000). AID 602274, 2012; in the data active = survival enhancement above about 18%;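 note: cells exposed to compounds for 16 hours before the ATP read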
Cneo AK release: Cryptococcus neoformans cell lysis inducers, primary screen, AK release luminescence, single concentration | C. neoformans lysis, adenylate kinase release luminescence, 4 h; normalised: neutral wells 0, clomiphene wells 100 | lysis activity, % at 15 µM | actives 0.2% (n = 360,000);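 active = mean lysis activity across replicates of at least 80%, whatever share of replicates individually reach that level; inactive = mean lysis activity below 80%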
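Material: C. neoformans cells; Schedule: 4 h static compound exposure, 37 °C, read 1 h post-reagent; Measured by: adenylate kinase release luminescence; Read-out: signal increase indicating cell lysis; Controls: Clomiphene as positive lysis control.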
Hits are given with their value; i = inactive; nt = no result given. Only some compounds are listed: those with a hit (about 1.8% of all), similar ones and a draw of the others.

SMILES | MT1-MMP act inh | DAGLB inhibitor | rRNA inh HTS | SKN-1 block | hiPSC survival | Cneo AK release
O=C(C[C@H]1CC[C@@H]2[C@H](COC[C@@H](O)CN2Cc2cccc(C(F)(F)F)c2)O1)NCc1ccc(Cl)cc1 | nt | nt | i | nt | nt | 110
CC1Sc2ccc(C(=O)Nc3ccc(S(=O)(=O)N(C)C)cc3)cc2NC1=O (stereo not drawn) | i | i | i | i | i | nt
CCCCC(=O)NC(=S)Nc1cccc(NC(=O)c2ccccc2)c1 | i | i | -19 | i | i | nt
CCONc1ncnc2nonc12 | i | i | i | i | i | i
COc1ccc(CNc2ncnc3c2[nH]c2ccccc23)cc1 | i | nt | -55.4 | i | i | i
CCc1ccccc1Nc1ncnc2ccccc12 | i | i | i | i | i | i
O=C(c1ccsc1)N1CCCC(Nc2cccc(F)c2)C1 (stereo not drawn) | i | i | i | i | i | i
Cc1ccc(S(=O)(=O)Nc2cccc(-c3ccc(N4CCCCCC4)nn3)c2)cc1 | i | i | -23 | i | i | i
COc1ccc(N2CCN(C(=O)Nc3ccccc3Cl)CC2)cc1 | i | i | -23 | i | i | nt
COc1ccc(Cl)cc1NC(=O)NCC1CCN(C(=O)OC(C)(C)C)CC1 | i | i | -20 | i | i | i
C[C@H]1CN([C@@H](C)CO)C(=O)CCCn2cc(nn2)CO[C@@H]1CN(C)Cc1ccc(C(F)(F)F)cc1 | nt | nt | i | nt | nt | 81.9
CNC[C@H]1OCCCC[C@@H](C)Oc2ccc(NC(=O)NC(C)C)cc2C(=O)N([C@@H](C)CO)C[C@@H]1C | nt | nt | i | nt | nt | i
CC(C)C[C@@H](C)C(=O)N(Cc1ccccc1)c1ccccc1 | i | i | -35 | i | i | i
O=C(N/N=C/c1ccccn1)c1cccs1 | i | i | -24 | i | i | nt
Cc1ccccc1S(=O)(=O)N[C@H]1CC[C@H](CCNS(=O)(=O)c2cccc(F)c2)O[C@H]1CO | nt | nt | i | nt | nt | 93.0
COc1ccc(NC(=O)Nc2cccc3c2O[C@@H](CN(C)C(=O)Nc2cccc4ccccc24)[C@H](C)CN([C@@H](C)CO)C3=O)cc1 | nt | nt | i | nt | nt | i
O=C1O[C@@H](Cc2ccccc2)[C@H]2[C@@H]3C=CCCC=C3CN2C12CCCC2 | nt | nt | nt | nt | nt | i
CO[C@@H]1CN(C)C(=O)c2cc(NC(=O)C3CCCC3)ccc2OC[C@H](C)N(CC2CC2)C[C@H]1C | nt | nt | i | nt | nt | i
N#Cc1ccc(C23CC4(C2)[C@H](CN(Cc2ccc(C(F)(F)F)cc2)[C@@H]4c2ccccc2)C3c2ccccc2)cc1 (stereo partly drawn) | i | i | i | i | i | 135
CC1(C(=O)NCc2ccccc2)CSCC(=O)N1CCc1c[nH]c2ccccc12 (stereo not drawn) | i | nt | -41 | i | nt | nt
COc1ccc(Nc2nnc(-c3ccc(C(=O)NCCO)cc3)c3ccccc23)cc1 | i | i | i | i | i | i
COc1ccc(N(CC(=O)NC2CCCCC2)C(=O)CNC(=O)c2cccs2)cc1 | i | i | i | 41 | i | i
NC(=O)c1cc(N)ccc1N1CCCC1 | i | i | nt | 60 | i | i
Cc1ccc(C(=O)CSc2nnc(COc3cccc4cccnc34)o2)cc1 | i | i | -32 | i | i | i
N/C(=N\OC(=O)c1ccc(Cl)cc1Cl)c1ccccn1 | i | i | nt | 52.2 | i | i
SMILES | MT1-MMP act inh | DAGLB inhibitor | rRNA inh HTS | SKN-1 block | hiPSC survival | Cneo AK release
C[C@@H]1CCCCO[C@@H](CN(C)C)[C@H](C)CN([C@H](C)CO)C(=O)c2cc(NC(=O)c3ccncc3)ccc2O1 | nt | nt | i | nt | nt | i
O=C(C[C@H]1CC[C@@H]2[C@H](COC[C@@H](O)CN2S(=O)(=O)c2ccccc2)O1)NCc1ccc2c(c1)OCO2 | nt | nt | i | nt | nt | i
Cn1c(CO)cnc1SCC(=O)c1ccc(F)cc1 | i | i | i | i | i | i
CCOC(=O)c1ccc(NC2=CC(=O)CC(c3ccco3)C2)cc1 (stereo not drawn) | i | i | -22 | i | i | nt
CCOC(=O)C1=C(C)Nc2ccccc2N=C1NC(=O)c1cccc(S(=O)(=O)N(C)C)c1 | i | i | i | i | i | i
CCOC(=O)c1c(C)[nH]c(O)c1C=Nc1ccc(C(F)(F)F)cc1 | i | i | nt | 60 | i | i
CO[C@H]1CN(C)C(=O)c2cc(NC(C)=O)ccc2OC[C@H](C)N(CCc2ccccc2)C[C@H]1C | nt | nt | i | nt | nt | i
Cc1noc(C)c1NC(=O)N(C)C[C@H]1OCCCC[C@@H](C)Oc2ccc(NC(=O)c3ccccc3)cc2C(=O)N([C@@H](C)CO)C[C@H]1C | nt | nt | i | nt | nt | i
O=C1NC(=S)NC1=Cc1ccc(Cl)cc1Cl | i | i | -25 | i | i | i
CCOCC(=O)Nc1ccc(C)c(Cl)c1 | nt | i | nt | 36 | i | i
CCOC(=O)c1[nH]c(C)c(C(=O)OCC)c1C | i | i | i | i | i | i
CCOc1ccc(N2C(=O)C(=O)/C(=C(/O)c3ccccc3)C2c2ccccc2[N+](=O)[O-])cc1 (stereo not drawn) | i | i | -17 | i | i | nt
Cc1cc(C(=O)COC(=O)Cc2n[nH]c(=O)c3ccccc23)c(C)n1-c1ccc2c(c1)OCO2 | i | i | -25 | i | i | nt
CCN1C(=O)c2ccccc2Sc2ccc(C(=O)O)cc21 | i | i | i | i | i | i
CCCOC(=O)c1ccc(NC(=O)/C=C/c2cccs2)cc1 | i | i | nt | 47 | i | i
CC(C)CC#Cc1ccc([C@H]2[C@@H](CO)N3C(=O)CN(C(=O)NC(C)C)C[C@@H]23)cc1 | nt | nt | i | nt | nt | nt
COc1cc(NCCCCC(C)N)c2nccc(C)c2c1 (stereo not drawn) | i | i | i | 36 | i | i
CCCNC(=O)COC(=O)c1[nH]c(C)c(C(=O)OCC)c1C | i | i | nt | 35.4 | i | i
O=C(c1ccccc1)N1N=C(c2cccs2)CC1c1ccccc1O (stereo not drawn) | i | i | i | i | i | i
Cc1cc(NC(=O)COC(=O)c2ccccc2NCCO)no1 | i | i | i | i | i | i
N#Cc1cnn(-c2ccc([N+](=O)[O-])cc2[N+](=O)[O-])c1N | i | i | -7.5 | i | i | i
COC(=O)C1=C(C)N(C)C(=S)N(C)C1c1cccc(Br)c1 (stereo not drawn) | i | i | -34.5 | i | i | i

Assay outcomes: PubChem BioAssay, several laboratories
